Screening data (PubChem)
Arrestin-AP2 inh = inhibitors of human beta-arrestin and AP2 interaction; FITC-arrestin peptide / GST-AP2 beads, flow cytometry; AP2 beta2 appendage carries R879A mutation; inhibition, % at 10 µM; 0.31% of 340,000 active; AID 504490;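 active means inhibition above a set limit, near 3 SD of compounds lacking own fluorescence, cut at about 54% in these data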;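 further: plate controls were DMSO wells for no effect and 5 µM unlabelled arrestin peptide for full effect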
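Material – AP2 appendage R879A on GSH beads · Buffer or medium – PBS with 0.05% Tween 20 and 0.1% BSA · Probe or stimulus – fluorescein-tagged arrestin peptide at 50 nM final · Incubation – compound with beads 12 min RT, then probe 1 h RT · Detection – high-throughput flow cytometry of beads, ex 488, em 535 nm · Evaluation – percent response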
Pemphigus Ab inh = inhibitors of pemphigus antibody binding to human desmoglein-3; P32926; DSG3-coupled beads, scFv-anti-DSG3-GFP binding, flow cytometry; active compounds read low; binding (percent of control), % at 10 µM; 0.48% of 310,000 active;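 active means binding more than 3 SD below its plate's average and above zero; inconclusive means below that plate limit but binding exactly zero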;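 further: hits lower antibody fragment binding to DSG3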
T cell modulator = modulates CD8 T cell binding to vesicles | 2C CD8+ T cell-vesicle binding, flow cytometry; active compounds read low | 0.068% of 330,000 active | response (vesicle binding), % at 7 µM;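 active means response, share of CD8 T cells binding vesicles, and their 90th percentile fluorescence all below set limits, cut at about 80% in these data, passing the limit was not always enough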;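 further: values below 100% mean blocked vesicle binding to the CD8+ T cells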
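Also added: QL9-peptide-loaded Drosophila micro-vesicles bearing Ld, ICAM-1 and B7-1; Test system: purified 2C TCR transgenic mouse naive CD8+ T cells; Measured by: cytometric PE anti-B7-1 and Alexa647 anti-CD8 signals after 1% paraformaldehyde fixation; Timing: binding step 1.5 h, 37 °C, antibody labelling 20 min, ice.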
LANA-H2A inh = blocks KSHV LANA binding to histone H2A/H2B; cell-free LANA-H2A/H2B peptide, fluorescence polarization; 0.6% of 320,000 active; inhibition, % (no concentration beside the values); in the data active means inhibition mostly above about 10%, no sharp cut-off; inactive means mostly below about 6.7%
Target sequence (Q9QR71 whole entry, looked up): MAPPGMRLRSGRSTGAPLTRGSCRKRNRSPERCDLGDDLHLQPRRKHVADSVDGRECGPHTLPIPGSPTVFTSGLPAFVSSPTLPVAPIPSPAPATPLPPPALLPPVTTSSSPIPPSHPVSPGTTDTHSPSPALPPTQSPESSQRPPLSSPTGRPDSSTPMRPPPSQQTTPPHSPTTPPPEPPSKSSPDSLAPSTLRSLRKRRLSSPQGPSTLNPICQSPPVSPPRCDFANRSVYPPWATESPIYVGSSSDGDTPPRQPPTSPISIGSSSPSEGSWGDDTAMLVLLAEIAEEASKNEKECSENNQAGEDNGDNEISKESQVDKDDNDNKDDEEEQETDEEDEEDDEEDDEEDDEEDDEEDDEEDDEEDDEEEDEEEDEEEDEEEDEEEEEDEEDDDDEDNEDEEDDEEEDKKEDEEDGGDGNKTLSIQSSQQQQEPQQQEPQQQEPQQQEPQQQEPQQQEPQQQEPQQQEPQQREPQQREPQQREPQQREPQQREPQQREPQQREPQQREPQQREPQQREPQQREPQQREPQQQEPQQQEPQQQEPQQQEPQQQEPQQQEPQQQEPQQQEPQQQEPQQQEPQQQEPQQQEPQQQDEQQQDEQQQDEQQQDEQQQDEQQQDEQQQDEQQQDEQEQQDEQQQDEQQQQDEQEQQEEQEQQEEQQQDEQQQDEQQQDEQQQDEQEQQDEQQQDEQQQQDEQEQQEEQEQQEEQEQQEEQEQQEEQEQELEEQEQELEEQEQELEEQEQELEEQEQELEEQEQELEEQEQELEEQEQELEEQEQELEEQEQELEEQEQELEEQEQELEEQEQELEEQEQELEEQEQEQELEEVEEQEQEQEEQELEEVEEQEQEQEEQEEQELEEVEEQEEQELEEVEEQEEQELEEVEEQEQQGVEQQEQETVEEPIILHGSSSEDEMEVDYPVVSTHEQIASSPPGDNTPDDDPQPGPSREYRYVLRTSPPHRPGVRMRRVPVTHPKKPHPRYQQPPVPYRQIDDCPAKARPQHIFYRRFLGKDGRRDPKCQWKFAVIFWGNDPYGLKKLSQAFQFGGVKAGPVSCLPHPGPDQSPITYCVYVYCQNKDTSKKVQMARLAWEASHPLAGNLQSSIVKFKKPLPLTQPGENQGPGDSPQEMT
HDAC3 inhib = inhibitors of human histone deacetylase 3. recombinant HDAC3, fluorogenic peptide/trypsin coupled, fluorescence. inhibition, % at 8.3 µM. 0.15% of 320,000 active. AID 2718; in the data active means inhibition above about 26%, passing the limit was not always enough; inconclusive means no clear call, values can overlap the other calls
* marks the source's active call; other numbers are inactive results; i = inactive; ? = inconclusive; . = not tested or not shown; + = active, no number. This is a sample that favours compounds with a hit; in the whole collection about 1.5% have one here.

SMILES | Arrestin-AP2 inh | Pemphigus Ab inh | T cell modulator | LANA-H2A inh | HDAC3 inhib
COC1=C(NCc2ccc3c(c2)OCO3)C(=O)C(OC)=C(NCc2ccc3c(c2)OCO3)C1=O | 2 | -15* | . | . | .
O=C1C(O)CCN1Cc1ccccc1 (stereo not drawn) | -2 | 88 | . | . | .
CN1OC[C@@H]2CN(C(=O)CCc3ccccc3)[C@H](c3cccc(Oc4ccccc4)c3)C[C@@H]21 | -1 | 99 | . | . | .
CCC1CCCCN1CCCNC(=O)c1ccc(CS(=O)(=O)Cc2ccc(Cl)cc2)o1 (stereo not drawn) | 2 | 104 | 237 | 5 | -9
COc1ccc(S(=O)(=O)N2CCCCC2)cc1NC(=O)COC(=O)c1ccco1 | -15 | . | 218 | 1 | 8
Cc1ccc2nc3c(cc(C(=O)NCC4CCCO4)c(=N)n3CCCOC(C)C)c(=O)n2c1 (stereo not drawn) | 2 | 96 | 285 | 18* | .
CC(C)(C)NS(=O)(=O)c1ccc(NC(=O)C(Sc2ccccc2)c2ccccc2)cc1 (stereo not drawn) | 23 | 100 | 333 | 2 | 29*
O=C(COC(=O)c1cnccn1)NCCc1ccc(Cl)cc1 | 3 | 107 | . | . | .
Cc1ccc(C2(C)NC(=O)N(CC(=O)NNC(=O)c3ccccc3F)C2=O)cc1 (stereo not drawn) | -14 | 101 | 479 | 21* | 0
CCNc1nc(SC(C)C(=O)Nc2ccccc2)nc(N(C)C)n1 (stereo not drawn) | 5 | 114 | 277 | -3 | -3
Cc1cccc2cc(COC(=O)C3CCCO3)c(=O)[nH]c12 (stereo not drawn) | -1 | 99 | 198 | -1 | -1
NNc1ccc(Cl)c(C(=O)O)c1 | 20 | 98 | 234 | 63* | -3
O=C(NCCN1CCOCC1)c1cc(-c2ccc(F)cc2)on1 | 5 | 101 | 508 | 182* | -4
CCc1ccccc1NC(=O)Nc1ccc(F)cc1 | 14 | 90 | 430 | -1 | 8
O=S(=O)(NC1CC1)c1ccc(S(=O)(=O)N2CCC3(CC2)OCCO3)cc1 | 14 | 113 | 255 | 19* | 4
O=C(CSc1nc(O)c(-c2ccccc2)c(=O)[nH]1)N1CCOCC1 | -46 | 93 | 324 | 4 | -4
O=C1Nc2ccccc2/C1=N\N=C\C1=C(N2CCOCC2)C(=C\c2ccccc2)/CC1 | -1 | 80* | 465 | -1 | -2
COc1cc2c(cc1OC)CN(C(=O)/C=C/c1cc(OC)c(OC)c(OC)c1)CC2 | -14 | 104 | 210 | -3 | -5
Cc1cc(Oc2ccc(C)c(Cl)c2)nc(SCC(=O)c2ccccc2)n1 | 6 | 99 | 580 | 16* | -10
Cc1ccc(S(=O)(=O)N2CCOCC2)cc1NC(=O)CSc1nnc(COc2ccccc2F)n1N | 1 | 101 | . | . | .
Cc1cc(NC(=O)CSc2nnc(-c3c[nH]c4ccccc34)n2-c2ccc(F)cc2)no1 | 0 | 14* | 319 | 1 | 0
Cc1ccc(-c2cnc3ccccc3n2)cc1C | 29 | 100 | 362 | 2 | -7
O=C(CN1CCN(c2ccccc2)CC1)N1CCc2[nH]c3ccccc3c2C1 | 1 | 102 | 590 | -1 | 0
CCCCn1c(=O)[nH]c(=O)c2c1nc(-c1ccc(-c3ccc(F)cc3)o1)n2C | . | . | 136 | -4 | 0
CCOC(=O)Cc1csc(NC(=O)COc2ccccc2)n1 | 4 | 65* | 292 | -6 | 7
SMILES | Arrestin-AP2 inh | Pemphigus Ab inh | T cell modulator | LANA-H2A inh | HDAC3 inhib
CCOc1ccc(N2CC(C(=O)Nc3ccc(N4CCOCC4)cc3)CC2=O)cc1 (stereo not drawn) | 0 | -10* | 433 | 7 | 0
N#CC(C#N)=C/C(C#N)=C(/N)N1CCN(c2ccc(Cl)cc2)CC1 | 30 | 97 | 152 | 18* | 4
COc1ccc2oc(C(=O)N3CCN(C(=O)c4ccco4)CC3)c(C)c2c1 | -13 | 115 | 238 | 20* | 3
O=C(NCC(=O)N1CCN(c2ncccn2)CC1)c1cccs1 | -7 | 101 | i | 5 | -7
CCC(C)NC(=O)CSc1nc2ccccc2c(=O)n1-c1c(C)n(C)n(-c2ccccc2)c1=O (stereo not drawn) | -3 | 98 | 133 | 100* | -1
CCc1noc(C)c1C(=O)N(CC)CC(=O)NCc1ccc(Cl)cc1 | -8 | ? | 42 | -4 | -1
O=C(CN1CCc2[nH]c3ccccc3c2C1)N1CCCCC1 | -6 | . | 137 | 18* | 0
COC(=O)C[C@H]1c2cc(F)cc(F)c2S(=O)(=O)N1C1CCN(Cc2ccccc2)CC1 | -6 | 106 | 506 | -3 | -3
CC(=O)Nc1ccc(NC(=O)COC(=O)Cc2c[nH]c3ccccc23)cc1 | -9 | 100 | 242 | 1 | 8
COc1cccc(-c2noc(C3CCCN(C(=O)Cc4ccccc4)C3)n2)c1 (stereo not drawn) | -3 | 94 | 496 | 11* | -4
Cc1ccc(S(=O)(=O)Cn2nnnc2C(C(C)C)N2CCC(C(N)=O)CC2)cc1 (stereo not drawn) | -4 | 102 | 368 | 4 | 2
COc1ccc2c(c1)c(=O)oc1cc(OCC(=O)NCC3CCC(C(=O)O)CC3)ccc12 (stereo not drawn) | 4 | -19* | 223 | -6 | -119
Cc1ccc([N+](=O)[O-])cc1S(=O)(=O)Nc1ccc(C(=O)N2CCN(C(=O)c3ccco3)CC2)cc1 | 15 | 89 | 482 | 16* | 4
O=C(/C=C/c1cccc(F)c1)Nc1cc(S(=O)(=O)N2CCOCC2)ccc1N1CCCC1 | 17 | -24* | 258 | -1 | 9
CSc1nc(Cc2ccccc2)cc(=O)[nH]1 | -11 | 61* | 79 | 0 | 0
O=P(O)(O)CP(=O)(O)O | . | . | 709 | 81* | .
Cn1cc(C[C@H](NC(=O)OC(C)(C)C)C(=O)N[C@@H](CO)Cc2ccccc2)c2ccccc21 | 1 | 99 | 456 | -5 | 10
O=C(COC(=O)/C=C/c1ccc(Cl)cc1)Nc1ccc2c(c1)OCCO2 | 5 | 85 | 148 | 0 | -4
Cc1ccc2oc(-c3ccc(NC(=O)CC(C)C)cc3)nc2c1 | 6 | -15* | 424 | 6 | -5
CCN(Cc1ccc2c(c1)OCCO2)C(=O)CN1C(=O)NC2(CCCCC2)C1=O | 5 | 99 | 310 | -4 | 2
Cc1onc(-c2c(F)cccc2Cl)c1C(=O)OCC(=O)NCc1ccccc1 | -12 | 110 | 366 | . | -9
CCOC(=O)c1ccc(-n2cccc2/C=C2\NC(=O)NC2=O)cc1 | 4 | 104 | 494 | 4 | 7
NS(=O)(=O)c1ccc(N/N=C/c2ccc3c(c2)OCO3)c([N+](=O)[O-])c1 | -15 | 31* | 108 | -1 | -11
Nc1ccccc1C(=O)NNC1=C(C(=O)C(F)(F)F)CCC1 | 7 | 100 | 334 | 0 | 46*
Cc1ccccc1-n1nc2c(c1NC(=O)c1ccc(Br)o1)CSC2 | 9 | 87* | 728 | -2 | ?
